How the values were obtained:
[1] = molecular target: T1, Endothelin receptor type B (Bos taurus, UniProt P28088); experiment: Tested for the competitive binding versus [125I]- ET-1 determined in bovine cerebrum membrane for Endothelin B receptor; format: cell membranes
T1 sequence (P28088 whole entry): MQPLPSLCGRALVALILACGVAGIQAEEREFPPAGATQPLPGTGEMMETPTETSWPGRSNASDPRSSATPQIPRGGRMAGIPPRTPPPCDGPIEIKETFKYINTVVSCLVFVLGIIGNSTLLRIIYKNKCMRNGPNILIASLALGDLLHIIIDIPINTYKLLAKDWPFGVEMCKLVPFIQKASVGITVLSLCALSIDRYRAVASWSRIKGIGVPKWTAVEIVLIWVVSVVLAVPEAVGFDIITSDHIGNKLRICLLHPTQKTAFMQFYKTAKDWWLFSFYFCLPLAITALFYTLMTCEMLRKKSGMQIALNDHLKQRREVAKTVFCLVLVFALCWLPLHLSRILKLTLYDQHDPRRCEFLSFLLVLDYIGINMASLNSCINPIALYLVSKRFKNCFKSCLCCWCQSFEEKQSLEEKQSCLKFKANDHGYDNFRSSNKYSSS
How it was run: (§1)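 Membranes (porcine cardiac ventricle at 12 μg/mL for ETA; bovine cerebrum at 150 μg/mL for ETB) in pH 7.2 Tris/EGTA/Mg acetate/0.1% BSA buffer with protease inhibitors. Incubated with 100 pM [125I]ET-1 and varied compound for 1 h at 25 °C, then filtered and counted by gamma counter. IC50 given as mean ± SEM of ≥3 determinations.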

Endothelin-1 receptor [2] = molecular target: T2, Endothelin-1 receptor (Sus scrofa, UniProt Q29010); experiment: ETA receptor antagonist activity was measured by inhibition of ET-1 induced vasoconstriction in isolated porcine coronary artery; format: functional, tissue-based; settings: read-out: pA2 (converted)
T2 sequence (Q29010 whole entry): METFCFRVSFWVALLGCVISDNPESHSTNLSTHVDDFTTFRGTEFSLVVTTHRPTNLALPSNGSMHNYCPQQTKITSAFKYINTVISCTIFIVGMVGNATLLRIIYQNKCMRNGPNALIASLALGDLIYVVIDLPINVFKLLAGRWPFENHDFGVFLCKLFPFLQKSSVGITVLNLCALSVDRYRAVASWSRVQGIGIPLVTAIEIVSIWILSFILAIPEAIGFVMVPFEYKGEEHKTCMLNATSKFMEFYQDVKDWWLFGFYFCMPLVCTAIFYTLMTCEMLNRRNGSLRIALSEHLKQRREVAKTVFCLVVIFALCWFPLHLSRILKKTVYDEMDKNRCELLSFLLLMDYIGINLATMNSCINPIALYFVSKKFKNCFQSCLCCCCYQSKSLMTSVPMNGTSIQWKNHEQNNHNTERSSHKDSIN
How it was run: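 Porcine right coronary artery, endothelium-denuded 2 × 5-mm helical strips in Krebs-Henseleit, 95% O2-5% CO2, 37 °C, isometric tension. Compound added 15 min before cumulative ET-1. Tension normalized to 60 mM KCl. pA2 by van Rossum's method; n in parentheses.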

[3] = molecular target: T3, Endothelin receptor, ET-A/ET-B (Homo sapiens, UniProt P24530+P25101); experiment: (§2) Antagonism of sarafotoxin S6c-induced vasoconstriction in rabbit pulmonary artery at both ETA and ETB receptors; format: functional, Oryctolagus cuniculus; settings: target entry is the homologue from another species
T3 sequence (P24530 whole entry): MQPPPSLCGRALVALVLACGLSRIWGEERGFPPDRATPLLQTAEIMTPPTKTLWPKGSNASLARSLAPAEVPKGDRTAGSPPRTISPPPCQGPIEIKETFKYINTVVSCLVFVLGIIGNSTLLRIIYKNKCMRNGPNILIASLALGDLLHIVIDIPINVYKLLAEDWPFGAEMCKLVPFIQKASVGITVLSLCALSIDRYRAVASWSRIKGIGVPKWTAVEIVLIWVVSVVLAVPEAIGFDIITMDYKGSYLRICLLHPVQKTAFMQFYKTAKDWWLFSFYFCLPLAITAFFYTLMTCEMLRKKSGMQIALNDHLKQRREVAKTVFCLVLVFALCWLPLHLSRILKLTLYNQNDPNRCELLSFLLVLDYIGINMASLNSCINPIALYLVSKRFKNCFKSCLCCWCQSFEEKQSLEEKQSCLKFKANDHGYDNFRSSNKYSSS
T3 sequence (P25101 whole entry): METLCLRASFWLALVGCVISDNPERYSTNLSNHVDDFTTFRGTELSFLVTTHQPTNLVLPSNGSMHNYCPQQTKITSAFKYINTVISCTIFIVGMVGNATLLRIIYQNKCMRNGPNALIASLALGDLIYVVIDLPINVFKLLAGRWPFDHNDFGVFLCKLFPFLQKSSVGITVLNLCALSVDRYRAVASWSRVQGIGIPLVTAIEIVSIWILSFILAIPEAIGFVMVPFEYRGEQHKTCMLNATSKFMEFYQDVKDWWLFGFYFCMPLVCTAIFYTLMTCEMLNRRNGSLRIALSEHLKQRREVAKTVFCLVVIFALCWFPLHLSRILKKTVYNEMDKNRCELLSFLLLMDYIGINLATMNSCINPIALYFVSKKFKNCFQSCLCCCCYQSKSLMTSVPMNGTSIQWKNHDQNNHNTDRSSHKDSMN
How it was run: (§3)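 Rabbit pulmonary artery, endothelium-denuded 5-mm rings in Krebs-Henseleit, 95% O2-5% CO2, 37 °C, isometric tension. Compound added 15 min before cumulative sarafotoxin S6c. Tension normalized to 60 mM KCl response. Antagonism given as pA2 (van Rossum) or pD2' value; n in parentheses.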

Endothelin-1 receptor [4] = molecular target: T2, Endothelin-1 receptor; experiment: Tested for the competitive binding versus [125I]- ET-1 determined in porcine cardiac ventricular membrane for Endothelin A receptor; how it was run: as §1
[5] = molecular target: T4, Endothelin-1 receptor (Sus scrofa) (UniProt Q29010); experiment: Tested for the ETA receptor agonist activity by measuring maximum vasoconstriction in porcine coronary artery; format: functional, tissue-based
T4 sequence (whole entry): T2 sequence (Q29010 whole entry)
How it was run: (§4)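 Porcine right coronary artery, endothelium-denuded helical strips in Krebs-Henseleit, 37 °C, isometric tension. Compound applied cumulatively, up to 1 μM. Maximal contraction expressed as % of 60 mM KCl-induced tension; n in parentheses.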

[6] = molecular target: Endothelin receptor, ET-A/ET-B (Homo sapiens) (UniProt P24530+P25101); experiment: as §2; format: functional; settings: Oryctolagus cuniculus; target entry is the homologue from another species; how it was run: as §3
[7] = molecular target: T4, Endothelin-1 receptor (Sus scrofa); experiment: Endothelin A receptor agonist activity as maximum vasoconstriction in porcine coronary artery; format: functional, tissue-based; how it was run: as §4

| Structure (SMILES) | IC50 [1] [pM] | Kb (Endothelin-1 receptor [2]) [pM] | pA2 [3] | IC50 (Endothelin-1 receptor [4]) [pM] | Max vasoconstriction [5] | pD2 [6] | Max vasoconstriction [7] |
| --- | --- | --- | --- | --- | --- | --- | --- |
| CC[C@H](C)[C@H](NC(=O)[C@H](CC(C)(C)C)NC(=O)[C@@H](NC(=O)[C@H](CC(C)C)NC(=O)[C@H](Cc1c[nH]cn1)NC(=O)[C@@H]1CSSC[C@H](N)C(=O)N[C@@H](CO)C(=O)N[C@H]2CSSC[C@H](NC(=O)[C@H](CCC(=O)O)NC(=O)[C@H](CCCCN)NC(=O)[C@H](CC(=O)O)NC(=O)[C@H](CCSC)NC(=O)[C@H](CC(C)C)NC(=O)[C@H](CO)NC(=O)[C@H](CO)NC2=O)C(=O)N[C@@H](C(C)C)C(=O)N[C@@H](Cc2ccc(O)cc2)C(=O)N[C@@H](Cc2ccccc2)C(=O)N1)[C@@H](C)O)C(=O)N[C@@H](Cc1c[nH]c2ccccc12)C(=O)O | 250 | 39800 | 8.4 | 700 | – | – | – |
| CC[C@H](C)[C@H](NC(=O)[C@H](CC(C)C)NC(=O)[C@@H](NC(=O)[C@H](CC(C)C)NC(=O)[C@H](Cc1c[nH]cn1)NC(=O)[C@@H]1CSSC[C@@H](N)C(=O)N[C@@H](CO)C(=O)N[C@@H]2CSSC[C@@H](NC(=O)[C@H](CCC(=O)O)NC(=O)[C@@H](CCCCN)NC(=O)[C@H](CC(=O)O)NC(=O)[C@@H](CCSC)NC(=O)[C@H](CC(C)C)NC(=O)[C@@H](CO)NC(=O)[C@H](CO)NC2=O)C(=O)N[C@@H](C(C)C)C(=O)N[C@H](Cc2ccc(O)cc2)C(=O)N[C@@H](Cc2ccccc2)C(=O)N1)[C@H](C)O)C(=O)N[C@@H](Cc1c[nH]c2ccccc12)C(=O)O | – | – | – | – | 4 | 8.7 | – |
| CC[C@H](C)[C@H](NC(=O)[C@H](CC1CCCCC1)NC(=O)[C@@H](NC(=O)[C@H](CC(C)C)NC(=O)[C@H](Cc1c[nH]cn1)NC(=O)[C@@H]1CSSC[C@@H](N)C(=O)N[C@@H](CO)C(=O)N[C@@H]2CSSC[C@H](NC(=O)[C@H](CCC(=O)O)NC(=O)[C@@H](CCCCN)NC(=O)[C@@H](CC(=O)O)NC(=O)[C@@H](CCSC)NC(=O)[C@H](CC(C)C)NC(=O)[C@@H](CO)NC(=O)[C@H](CO)NC2=O)C(=O)N[C@@H](C(C)C)C(=O)N[C@H](Cc2ccc(O)cc2)C(=O)N[C@@H](Cc2ccccc2)C(=O)N1)[C@@H](C)O)C(=O)N[C@@H](Cc1c[nH]c2ccccc12)C(=O)O | – | – | – | – | – | 7.8 | 2 |
